OX1R antag-1: human HCRTR1 antagonism; CHO/OX1R cells, Fluo-8 calcium fluorescence, orexin A; 0.43% of 330,000 active; O43613; inhibition, % at 5 µM; AID 434989;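 active = inhibition above its plate's threshold, mean inhibition of all tested compounds on the plate plus 3 SD, cut at about 37% in these data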;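 also: 0% = orexin A challenge wells and 100% = SB-334867-A antagonist wells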
OX1R antag-2: blocks the human orexin 1 receptor; O43613; OX1R-expressing cells, FRET antagonist read-out; inhibition, % at 6.6 µM; 1.8% of 330,000 active; AID 485270; in the data active = inhibition mostly above about 38%, no sharp cut-off; inactive = mostly below about 40%;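 also: 0% = agonist challenge alone and 100% = reference antagonist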
CHO parental Ca: counter-screen for OX1R antagonists: effect in parental CHO cells | parental CHO-K1, ATP-induced calcium, Fluo-8 fluorescence | inhibition, % at 5.6 µM | 0.63% of 330,000 active | AID 463079;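 active = inhibition above that plate's mean sample inhibition plus 3 SD, cut at about 26% in these data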;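 also: 0% = ATP-challenged DMSO wells and 100% = DMSO wells without ATP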
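Assay system: parental CHO cells; Read-out basis: percent inhibition of ATP-evoked calcium rise, normalized to controls; Benchmarks: ATP and no-ATP DMSO wells; Compound dosing: single nominal dose of 5.6 µM per compound; Signal: Fluo-8 calcium dye fluorescence; Also added: ATP as calcium-mobilizing challenge; Repeats: singlicate.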
zfTRPN1 agonist: zebrafish TRPN1 (NompC) channel agonism; AID 1424; activation, % at 3 µM; HEK293 zebrafish TRPN1-YFP, Fluo-8 calcium fluorescence; 100% = response to 87 µM carbachol; 0.18% of 220,000 active;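 active = activation above its plate's cutoff, the mean activation of test wells on that plate plus 3 SD, cut at about 19% in these data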;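 also: 0% = DMSO alone and 100% = 87 µM carbachol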
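Control set: carbachol 87 µM as high control, DMSO as low control; system: HEK293 stable line with zebrafish TRPN1-YFP; read-out: % activation versus carbachol response; detection: intracellular calcium fluorescence with Fluo-8; doses: single test compound dose, 3 µM nominal, 0.3% DMSO; schedule: dye 1 h 37 °C plus 30 min RT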
GPR7 antagonist: human neuropeptides B/W receptor 1 antagonism; inhibition, % at 4.4 µM; 1.1% of 290,000 active; GPR7-expressing cells, fluorescence antagonist assay; in the data active = inhibition above about 16%, passing the limit was not always enough;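 also: cells stimulated with the agonist NPW; 0% = agonist with vehicle and 100% = vehicle without agonist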
TRPML3 ag: activates the human TRPML3 channel; Q8TDD5; AID 1448; activation, % at 3 µM; HEK293 TRPML3-YFP, Fluo-8 calcium fluorescence; 100% = the carbachol control signal; 0.29% of 220,000 active;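 active = activation above its plate's cutoff, the mean activation of the plate's test wells plus 3 SD, cut at about 12% in these data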;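 also: 0% = DMSO only wells and 100% = carbachol wells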
Target sequence (Q8TDD5 whole entry, looked up): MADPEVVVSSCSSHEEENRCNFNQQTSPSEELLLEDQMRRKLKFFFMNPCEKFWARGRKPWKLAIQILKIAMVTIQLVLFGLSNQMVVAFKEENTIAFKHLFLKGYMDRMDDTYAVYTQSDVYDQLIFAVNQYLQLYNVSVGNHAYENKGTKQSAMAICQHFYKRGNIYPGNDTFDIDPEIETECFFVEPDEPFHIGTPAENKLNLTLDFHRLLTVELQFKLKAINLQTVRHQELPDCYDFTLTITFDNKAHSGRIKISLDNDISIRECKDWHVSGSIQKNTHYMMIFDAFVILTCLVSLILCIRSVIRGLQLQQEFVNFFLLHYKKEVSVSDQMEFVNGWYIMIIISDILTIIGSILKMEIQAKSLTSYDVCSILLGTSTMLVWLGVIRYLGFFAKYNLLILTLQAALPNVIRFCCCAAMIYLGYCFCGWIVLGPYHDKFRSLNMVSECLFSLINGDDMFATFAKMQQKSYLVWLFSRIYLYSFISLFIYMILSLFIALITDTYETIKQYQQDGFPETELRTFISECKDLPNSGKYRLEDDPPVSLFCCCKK
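system = HEK293 cells stably carrying human TRPML3-YFP | doses = one concentration, 3 µM nominal, 0.3% DMSO | timing = dye loading 1 h 37 °C then 30 min ambient, 125 s read | detection = Fluo-8 calcium dye fluorescence, ex 470-495, em 515-575 nm | benchmarks = high control carbachol 87 µM, low control DMSO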
OX1R HTRF conf: OX1R (human) antagonism, HTRF confirmed; shares compounds with OX1R antag-2; OX1R-expressing cells, HTRF antagonist assay; inhibition, % at 6.6 µM; 49% of 1,800 active; AID 492964; in the data active = inhibition above about 55%;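 also: CHO cells expressing OX1R stimulated with orexin A at about EC80; 0% = agonist challenge alone and 100% = reference antagonist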
CHO-K1 HTRF cnt: counter-screen: parental CHO-K1 HTRF response; inhibition, % at 6.6 µM; shares compounds with OX1R antag-2; parental CHO-K1 cells, HTRF counterscreen; 48% of 1,800 active; in the data active = inhibition above about 17%;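 also: 0% = agonist challenge with vehicle and 100% = vehicle alone without agonist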
* marks the source's active call; other numbers are inactive results; x = no result given. Sampled rows, rich in hits. Any-hit rate of the full collection: about 3.2%.

SMILES | OX1R antag-1 | OX1R antag-2 | CHO parental Ca | zfTRPN1 agonist | GPR7 antagonist | TRPML3 ag | OX1R HTRF conf | CHO-K1 HTRF cnt
CN(CC(=O)Nc1cccc(F)c1)C(=O)c1cn(-c2ccccc2)nc1-c1cccs1 | -3.4 | 20.9 | -8.0 | x | -3.0 | x | x | x
Cc1cnc2cc([N+](=O)[O-])ccc2n1 | 2.0 | 100.9* | -10.1 | 0.4 | -3.3 | 1.1 | 66.2* | 84.4*
O=C(NCC(c1cccs1)N1CCOCC1)c1cc([N+](=O)[O-])cc([N+](=O)[O-])c1 (stereo unspecified) | -9.0 | 112.3* | -5.5 | -0.8 | 5.9 | 0.7 | 39.5 | 58.2*
CCn1nc(C)c(CN2CCc3c([nH]c4ccccc34)C2c2ccc(F)c(OC)c2)c1C (stereo unspecified) | -38.5 | 24.4 | -19.8 | 0.8 | -6.5 | 0.7 | x | x
CC(=O)c1cccc(NC(=O)CCS(=O)(=O)c2cccc3nsnc23)c1 | -30.0 | 88.9* | -25.1 | -0.1 | 4.7 | 0.0 | 32.7 | 24.9*
CCN(CC(=O)Nc1cc(S(=O)(=O)N2CCCCC2)ccc1C)Cc1ccccc1 | -36.8 | 20.6 | -12.0 | x | x | x | x | x
Cc1ccc(N/C(C(Cl)=C(Cl)Cl)=C(/Cl)[N+](=O)[O-])c(C)c1 | x | x | x | -0.1 | -5.9 | 0.8 | x | x
Cn1cccc1C(=O)NC1CCCCCC1 | -16.3 | 5.2 | -15.3 | x | x | x | x | x
N#Cc1c(NC(=O)c2ccco2)sc2c1CCC2 | -4.3 | 18.2 | 9.6 | x | -2.7 | x | x | x
COc1ccc([C@@H]2CC=C(C(=O)O)[C@H](c3cccc(Cl)c3)N2S(=O)(=O)c2ccccc2C)cc1 | 14.4 | 88.4* | -18.7 | x | x | x | 91.4* | -0.5
CCOC(=O)c1c(C)oc2c1c1c(c3ccccc32)OCN(Cc2ccccn2)C1 | -5.3 | 83.9* | -18.2 | -0.9 | -12.8 | -0.6 | 14.1 | 4.3
C/C(=C\c1ccc(N)cc1)c1nc2ccccc2[nH]1 | -23.6 | 22.5 | -1.2 | x | -2.1 | x | x | x
Cc1ccc(-c2ccccc2NC(=O)CS(=O)CC(=O)Nc2ccc(C)c(Cl)c2)o1 (stereo unspecified) | 11.3 | 81.7* | 6.2 | x | -13.3 | x | 42.9 | 6.8
COC(=O)CCCNc1ncccc1[N+](=O)[O-] | -10.6 | 97.1* | -7.0 | 1.8 | 8.8 | 0.6 | 39.0 | 39.2*
O=C1/C(=N\S(=O)(=O)c2cccs2)C([n+]2ccccc2)=C([O-])c2ccccc21 | -8.3 | 94.1* | -8.0 | 1.0 | -8.2 | 0.6 | 77.5* | 118.7*
CN(CC(=O)OCC(N)=O)S(=O)(=O)c1ccc(Cl)cc1 | -17.1 | 5.0 | -1.3 | 1.1 | -8.7 | 0.8 | x | x
NS(=O)(=O)c1ccc(N=Cc2c(O)c3ccccc3oc2=O)cc1 | -15.3 | 77.3* | -4.6 | 0.7 | -7.1 | 0.2 | 21.0 | -11.3
CCCCn1c(N)c(N(CC)C(=O)CSCc2ccc(C)cc2)c(=O)[nH]c1=O | -14.6 | 24.9 | 0.5 | x | -10.3 | x | x | x
CCOC(=O)C1=C(CC)Nc2ccccc2N=C1NC(=O)c1cc(C)on1 | -11.8 | 3.8 | -18.9 | x | x | x | x | x
O=c1[nH]cnc2sc3c(c12)CCC3 | -6.2 | 12.9 | -12.3 | -0.4 | -3.6 | 0.4 | x | x
CNC(=O)CSc1nnc(SCCC(=O)O)s1 | -3.3 | 6.4 | 0.8 | 1.5 | -6.9 | 1.1 | x | x
CCOc1ccc(Nc2ccc([N+](=O)[O-])c3nonc23)cc1 | -22.9 | 42.9 | 16.5 | x | -8.9 | x | x | x
O=C1c2ccccc2C(=O)c2[nH]c(=O)[nH]c21 | -14.1 | 82.3* | -7.4 | x | -11.4 | x | 70.6* | 108.6*
O=C(CCCN1C(=O)c2cccc3cccc(c23)C1=O)NC1CCS(=O)(=O)C1 (stereo unspecified) | -21.2 | 84.8* | -4.8 | -0.3 | -6.9 | 0.4 | 41.9 | 49.7*
Cn1ccnc1Sc1cc(NCCCO)c([N+](=O)[O-])c2nonc12 | -0.2 | 83.4* | 8.4 | -1.0 | 0.8 | 0.5 | 51.2 | 78.2*
SMILES | OX1R antag-1 | OX1R antag-2 | CHO parental Ca | zfTRPN1 agonist | GPR7 antagonist | TRPML3 ag | OX1R HTRF conf | CHO-K1 HTRF cnt
Cn1c(=O)c2nc(Cl)c(-c3ccccc3)nc2n(C)c1=O | -15.9 | 86.7* | -5.4 | 0.9 | 7.5 | 0.0 | 52.4 | 80.5*
CCOC(=O)c1c(COC(=O)c2ccco2)nc2ccccc2[n+]1[O-] | -13.1 | 106.8* | -24.4 | 0.7 | -2.6 | 0.4 | 52.7 | 28.2*
O=C(Nc1ccc2nc(-c3ccc(Br)o3)[nH]c2c1)c1cccs1 | -22.6 | 82.7* | -27.0 | 1.4 | 12.1 | -1.3 | 41.6 | 3.1
COc1ccc(CC(=O)Nc2ccc(S(=O)(=O)N3CCOCC3)cc2)cc1 | -1.4 | -1.1 | 4.4 | x | x | x | x | x
O=c1sc(Nc2ccccc2)nc2ccsc12 | 14.8 | 84.7* | -14.9 | 1.1 | -9.0 | 0.7 | 92.0* | 8.9
O=C(CCS(=O)(=O)c1cccc2nsnc12)NCc1ccccc1 | -26.1 | 119.7* | -16.8 | -0.4 | -15.4 | -0.7 | 40.2 | 38.6*
Cc1ccc(NCC(=O)N=Nc2c(O)n(C)c3ccccc23)cc1 | -4.4 | 94.5* | 10.7 | 0.5 | -5.5 | 0.0 | 38.0 | 32.4*
O=Nc1c(-c2ccccc2)cc2ccccn12 | -4.1 | 152.5* | -8.2 | -1.3 | 3.6 | -0.2 | 63.9* | 86.4*
Cc1ccc(S(=O)(=O)Nc2ccc(N3CCCCC3)cc2)cc1 | -5.1 | 9.6 | -9.5 | -2.2 | -4.6 | -0.3 | x | x
Cc1ccc(/C=C/C(=O)N2CCN(S(=O)(=O)/C=C/c3ccccc3)CC2)o1 | -19.4 | 5.4 | -6.1 | -1.5 | -5.8 | -0.4 | x | x
O=C1CCCN1CCC1CCCCN1Cc1nc(-c2cnccn2)no1 (stereo unspecified) | -12.8 | -0.8 | -18.8 | 1.3 | -8.1 | 1.2 | x | x
Cc1cc2c(ccc3c2no[n+]3[O-])nn1 | -9.7 | 166.3* | -6.4 | -0.5 | -3.8 | 0.6 | 50.9 | 75.8*
COc1cccc(-c2nc(CS(=O)(=O)CC(=O)Nc3cccc(C)c3C)c(C)o2)c1 | -17.2 | 10.9 | -23.7 | -0.4 | 0.5 | 0.6 | x | x
COc1ccc(S(=O)(=O)N2CCOCC2)cc1N(C)S(=O)(=O)c1ccc(C)cc1 | -2.9 | 9.4 | -8.9 | x | -2.4 | x | x | x
CC(=O)N(CCC(c1ccccc1)c1ccco1)Cc1cccs1 (stereo unspecified) | -31.0 | 14.8 | -18.4 | -0.9 | -6.8 | -0.5 | x | x
COc1ccc(N(C)C(=O)c2ccc3nc(-c4ccccc4)c(-c4ccccc4)nc3c2)cc1 | -3.2 | 28.0 | -27.0 | 0.6 | -20.4 | 0.4 | x | x
O=C(CSc1n[nH]c(=O)n1-c1cccnc1)Nc1ccccc1Cl | -1.8 | -4.5 | -3.4 | x | -5.0 | x | x | x
O=C(O)c1ccc([N+](=O)[O-])c2c1C(=O)c1ccccc1C2=O | 12.5 | 101.0* | 1.0 | x | x | x | 69.0* | 103.9*
Cc1ccc(S(=O)(=O)N2[C@@H](c3ccccc3)C(C(=O)O)=CC[C@H]2c2ccc(Cl)cc2)cc1 | 14.2 | 77.9* | -11.6 | x | x | x | 53.4 | 0.9

High-throughput results: PubChem, The Scripps Research Institute Molecular Screening Center
